Calls of active or inactive are those of the source. The calls are words filed in the database; no cut-off is given here.
Assays:
FaDu [1] = test: Antiproliferative activity against human FADU cells assessed as fractional inhibition at 0.05 uM after 6 days in absence of irradiation by MTT assay; type: functional
In short: (§1)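 FaDu or SCC-25 cells were grown in DMEM with 10% FBS at 37 °C and 5% CO2. They were seeded at 1000 cells/well in 96-well plates for 24 h, then dosed with compound (fresh DMSO stock diluted in medium) or vehicle. After 1 h, X-rays were given with a sliding 5 mm lead shield, so one plate held 0, 2.5, 5 and 10 Gy columns. After 6 days, MTT (0.5 mg/mL, 45 min) was added, then DMSO, and A570 was read. Values were normalised to the unirradiated vehicle control. Fractional inhibition = 1 − surviving fraction.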

FaDu [2] = test: Antiproliferative activity against human FADU cells assessed as fractional inhibition at 0.005 uM after 6 days in absence of irradiation by MTT assay; type: functional; in short: as §1
SCC-25 [3] = test: Synergistic antiproliferative activity against human SCC25 cells assessed as reduction in colony formation unit followed by irradiation with 5 Gy IR and measured after 10 to 14 days by crystal violet staining based assay; type: functional, cell-based
FaDu [4] = test: Synergistic antiproliferative activity against human FADU cells assessed as reduction in cell viability at 1 uM preincubated for 1 hr followed by irradiation with 5 Gy IR and measured after 6 days by MTT assay relative to control; type: functional; details: light or radiation study; in short: as §1
SCC-25 [5] = test: Synergistic induction of cell cycle arrest in human SCC25 cells assessed as decrease in accumulation at G0/G1 phase at 0.5 uM followed irradiation with 5Gy IR incubated for 24 hrs by propidium iodide staining based flow cytometry; type: functional
In short: (§2)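 FaDu or SCC-25 cells, untreated, given 5 Gy IR, drug, or drug plus 5 Gy. Cell-cycle distribution by propidium iodide staining and flow cytometry at 6 h and 24 h after treatment. G0/G1, S and G2/M fractions compared with control by t test.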

FaDu [6] = test: Synergistic antiproliferative activity against human FADU cells assessed as fractional inhibition at 5 uM preincubated for 1 hr followed by irradiation with 2.5 Gy IR and measured after 6 days by MTT assay (reference value: 0.131); type: functional; in short: as §1
FaDu [7] = test: Synergistic antiproliferative activity against human FADU cells assessed as fractional inhibition at 5 uM preincubated for 1 hr followed by irradiation with 5 Gy IR and measured after 6 days by MTT assay (reference value: 0.097); type: functional; in short: as §1
FaDu [8] = test: Synergistic antiproliferative activity against human FADU cells assessed as combination index at 0.05 uM preincubated for 1 hr followed by irradiation with 2.5 Gy IR and measured after 6 days by MTT assay; type: functional
In short: (§3)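 Combination index was calculated by the Chou–Talalay median-effect method from the 6-day MTT viability data of the single-plate compound/X-ray (2.5, 5, 10 Gy) design. CI < 1 denotes synergy, CI = 1 additivity and CI > 1 antagonism.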

FaDu [9] = test: Synergistic antiproliferative activity against human FADU cells assessed as combination index at 5 uM preincubated for 1 hr followed by irradiation with 2.5 Gy IR and measured after 6 days by MTT assay; type: functional; in short: as §3
FaDu [10] = test: Synergistic antiproliferative activity against human FADU cells assessed as combination index at 0.005 uM preincubated for 1 hr followed by irradiation with 5 Gy IR and measured after 6 days by MTT assay; type: functional; in short: as §3
FaDu [11] = test: Synergistic antiproliferative activity against human FADU cells assessed as combination index at 0.05 uM preincubated for 1 hr followed by irradiation with 5 Gy IR and measured after 6 days by MTT assay; type: functional; in short: as §3
FaDu [12] = test: Synergistic antiproliferative activity against human FADU cells assessed as combination index at 0.005 uM preincubated for 1 hr followed by irradiation with 10 Gy IR and measured after 6 days by MTT assay; type: functional; in short: as §3
FaDu [13] = test: Synergistic antiproliferative activity against human FADU cells assessed as combination index at 0.5 uM preincubated for 1 hr followed by irradiation with 10 Gy IR and measured after 6 days by MTT assay; type: functional; in short: as §3
SCC-25 [14] = test: Antiproliferative activity against human SCC25 cells assessed as fractional inhibition at 0.005 uM after 6 days in absence of irradiation by MTT assay; type: functional; in short: as §1
SCC-25 [15] = test: Antiproliferative activity against human SCC25 cells assessed as fractional inhibition at 0.05 uM after 6 days in absence of irradiation by MTT assay; type: functional; in short: as §1
SCC-25 [16] = test: Synergistic antiproliferative activity against human SCC25 cells assessed as fractional inhibition at 0.005 uM preincubated for 1 hr followed by irradiation with 2.5 Gy IR and measured after 6 days by MTT assay (reference value: 0.011); type: functional
In short: (§4)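 SCC-25 cells seeded 1000/well in 96-well plates in DMEM/10% FBS and left 24 h. Drug or vehicle added, then after 1 h X-irradiated to 2.5, 5 or 10 Gy on one plate using a shifted lead shield. Plates incubated 6 days, then MTT (0.5 mg/mL, 45 min), DMSO solubilisation, absorbance at 570 nm. Fractional inhibition = 1 − fraction of surviving cells.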

SCC-25 [17] = test: Synergistic antiproliferative activity against human SCC25 cells assessed as fractional inhibition at 0.005 uM preincubated for 1 hr followed by irradiation with 5 Gy IR and measured after 6 days by MTT assay (reference value: 0.133); type: functional; in short: as §4
SCC-25 [18] = test: Synergistic antiproliferative activity against human SCC25 cells assessed as fractional inhibition at 0.5 uM preincubated for 1 hr followed by irradiation with 5 Gy IR and measured after 6 days by MTT assay (reference value: 0.133); type: functional; in short: as §4
SCC-25 [19] = test: Synergistic antiproliferative activity against human SCC25 cells assessed as fractional inhibition at 0.5 uM preincubated for 1 hr followed by irradiation with 10 Gy IR and measured after 6 days by MTT assay (reference value: 0.347); type: functional; in short: as §4
SCC-25 [20] = test: Synergistic antiproliferative activity against human SCC25 cells assessed as combination index at 0.05 uM preincubated for 1 hr followed by irradiation with 5 Gy IR and measured after 6 days by MTT assay; type: functional
In short: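 SCC-25 cells grown in DMEM with 10% FBS at 37 °C, 5% CO2, seeded 1000 cells/well in 96-well plates and left 24 h. Drug in DMSO, diluted in complete medium, added 1 h before X-irradiation. A movable 5 mm lead shield gave 0, 2.5, 5 or 10 Gy on one plate. After 6 days, MTT readout at 570 nm. Combination index by Chou–Talalay from viability data.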

FaDu [21] = test: Synergistic induction of cell cycle arrest in human FADU cells assessed as increase in accumulation at G2/M phase at 0.5 uM followed irradiation with 5Gy IR incubated for 24 hrs by propidium iodide staining based flow cytometry; type: functional; in short: as §2
FaDu [22] = test: Synergistic induction of cell cycle arrest in human FADU cells assessed as decrease in cyclin B1 at 0.5 uM followed by irradiation with 5 Gy IR incubated for 48 hrs by immunoblot analysis; type: functional, cell-based
In short: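 FaDu cells received drug, 5 Gy IR, or both; vehicle-only controls. Lysates collected after 48 h and immunoblotted with primary antibodies to NRF2, cyclin B1, CDK1, Bax and Bcl-2. Membranes stripped and reprobed for beta-actin as loading control.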

SCC-25 [23] = test: Synergistic antiproliferative activity against human SCC25 cells assessed as reduction in cell viability at 1 uM preincubated for 1 hr followed by irradiation with 5 Gy IR and measured after 6 days by MTT assay relative to control; details: SCC-25, light or radiation study

COc1ccc2c(c1)N(CCO)C1=C(C(=O)OC1)C2c1ccccc1 (stereo not drawn)
fractional inhibitory concentration index (FICI) (FaDu [1]): 0.186
fractional inhibitory concentration index (FICI) (FaDu [2]): 0.145
inhibition (SCC-25 [3]): Dose-dependent effect
inhibition at 1 µM (FaDu [4]): 48%
Activity (SCC-25 [5]): Active
fractional inhibitory concentration index (FICI) (FaDu [6]): 0.501
fractional inhibitory concentration index (FICI) (FaDu [7]): 0.633
CI (FaDu [8]): 0.234
CI (FaDu [9]): 1.225
CI (FaDu [10]): 1.822
CI (FaDu [11]): 1.18
CI (FaDu [12]): 0.856
CI (FaDu [13]): 0.319
fractional inhibitory concentration index (FICI) (SCC-25 [14]): 0.009
fractional inhibitory concentration index (FICI) (SCC-25 [15]): 0.005
fractional inhibitory concentration index (FICI) (SCC-25 [16]): 0.015
fractional inhibitory concentration index (FICI) (SCC-25 [17]): 0.157
fractional inhibitory concentration index (FICI) (SCC-25 [18]): 0.658
fractional inhibitory concentration index (FICI) (SCC-25 [19]): 0.713
CI (SCC-25 [20]): 1.753
fold change (FC) (FaDu [21]): 2
Activity (FaDu [22]): Active
inhibition at 1 µM (SCC-25 [23]): 65%
